CHO parental Ca: ATP-evoked calcium signal inhibitors, parental CHO, primary screen, counter-screen for OX1R antagonist project, cell-based, fluorescence, Fluo-8 calcium dye; parental CHO-K1, ATP-induced calcium, Fluo-8 fluorescence; inhibition, % at 5.6 µM; 0.63% of 330,000 active; AID 463079, 2010;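 active = inhibition above that plate's mean sample inhibition plus 3 SD, cut at about 26% in these data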
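Test system: untransfected parental CHO cell line. Compound: one dose, 5.6 µM nominal. Detection: intracellular calcium via Fluo-8 no-wash fluorescent dye. Measure: % inhibition. Benchmarks: ATP-challenged DMSO wells low, unchallenged DMSO wells high.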
TAAR1 antagonist: human TAAR1 antagonists, primary screen, Fluo-8 calcium fluorescence, CHO RD-HGA16 cells | Trace amine-associated receptor 1 (Homo sapiens), Q96RJ0 | antagonist | inhibition, % at 3 µM | 1.5% of 360,000 active | AID 624466, 2012;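 active = inhibition above a per-plate cutoff, the mean inhibition of test compounds on that plate plus 3 SD, cut at about 49% in these data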
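Test system: CHO RD-HGA16 cells bearing hTAAR1 | Reagent: β-PEA, EC80 | Compound dosing: 3 µM, single point | Schedule: Dye loading 75 min at 37 °C, then 30 min room temperature | Signal: Calcium fluorescence with Fluo-8 | Evaluation: Percent inhibition of PEA-evoked calcium signal, max/basal emission ratio | Control set: DMSO-only wells and EC80 β-PEA-stimulated wells | Repeats: Singlicate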
TAAR1 ag: human TAAR1 agonists, primary screen, Fluo-8 calcium fluorescence, CHO RD-HGA16 cells; activation, % at 3 µM; vehicle wells 0%, saturating PEA agonist 100%; AID 624467, 2012; 0.99% of 360,000 active; Trace amine-associated receptor 1 (Homo sapiens), Q96RJ0;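 active = activation above the mean activation of all test compounds in the run plus 3 SD, cut at about 38% in these data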
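test system = CHO RD-HGA16 cells carrying human TAAR1 plus Gα16 | schedule = 17-24 h seeding, 75 min 37 °C dye, 30 min RT | compound dosing = 3 µM single concentration | control set = DMSO and PEA EC100 | replicates = n 1 | signal = Fluo-8 fluorescence, 5 s baseline then 140 s kinetic read | measure = percent activation vs PEA EC100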
OX1R antag-1: antagonists of human orexin 1 receptor (OX1R); Orexin/Hypocretin receptor type 1 (Homo sapiens), O43613; OX1R-expressing cells, FRET antagonist read-out; inhibition, % at 6.6 µM; 1.8% of 330,000 active; AID 485270, 2010; in the data active = inhibition mostly above about 38%, no sharp cut-off; inactive = mostly below about 40%
Target sequence (O43613 whole entry, looked up): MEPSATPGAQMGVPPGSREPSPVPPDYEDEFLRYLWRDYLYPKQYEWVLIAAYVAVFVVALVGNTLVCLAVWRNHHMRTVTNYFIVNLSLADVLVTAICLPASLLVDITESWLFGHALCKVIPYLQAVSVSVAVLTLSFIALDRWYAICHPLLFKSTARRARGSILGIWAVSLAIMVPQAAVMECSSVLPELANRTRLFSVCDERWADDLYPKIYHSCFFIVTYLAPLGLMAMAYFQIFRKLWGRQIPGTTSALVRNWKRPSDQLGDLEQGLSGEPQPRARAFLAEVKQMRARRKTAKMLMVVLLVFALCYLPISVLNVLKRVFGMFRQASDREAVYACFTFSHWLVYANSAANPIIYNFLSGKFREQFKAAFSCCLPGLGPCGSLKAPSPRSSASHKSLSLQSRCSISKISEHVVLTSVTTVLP
OX1R antag-2: OX1R (HCRTR1) antagonists, primary screen, fluorescence, CHO/OX1R cells, Fluo-8 calcium, orexin A; 0.43% of 330,000 active; inhibition, % at 5 µM; Orexin/Hypocretin receptor type 1 (Homo sapiens), O43613; Fluo-8 calcium fluorescence;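 active = inhibition above its plate's threshold, mean inhibition of all tested compounds on the plate plus 3 SD, cut at about 37% in these data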
OX1R HTRF conf: OX1R (HCRTR1) antagonists, confirmation, cell-based, HTRF. shares compounds with OX1R antag-1. OX1R-expressing cells, HTRF antagonist assay. inhibition, % at 6.6 µM. 49% of 1,800 active. AID 492964, 2010; in the data active = inhibition above about 55%;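 also: CHO cells expressing OX1R stimulated with orexin A at about EC80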
CHO-K1 HTRF cnt: signal inhibition in parental CHO-K1 cells, counter-screen for OX1R antagonist project, cell-based, HTRF. shares compounds with OX1R antag-1. HTRF counterscreen. inhibition, % at 6.6 µM. 48% of 1,800 active. AID 493232, 2011; in the data active = inhibition above about 17%
Each line names hits and unclear results; the compound was inactive in the other large screens (follow-up assays come after a bar, where shown). Shown are actives, neighbours in structure and some others; about 4% of the full set was active somewhere.

O=C1C=C(c2cccc3c2oc2ccccc23)CCC1	OX1R antag-1 81 | OX1R HTRF conf 60 | CHO-K1 HTRF cnt inactive
COc1ccc(-c2cc(C(=O)N3CCCCCC3)c3ccccc3n2)c(OC)c1	none
COC(=O)CCCNc1ncccc1[N+](=O)[O-]	OX1R antag-1 97 | OX1R HTRF conf inactive | CHO-K1 HTRF cnt 39
O=C(O)c1ccc(Nc2ncc([N+](=O)[O-])cc2[N+](=O)[O-])cc1	OX1R antag-1 93 | OX1R HTRF conf 68 | CHO-K1 HTRF cnt 107
O=S(=O)(NCc1ccccn1)c1cccc2nsnc12	OX1R antag-1 85.0 | OX1R HTRF conf inactive | CHO-K1 HTRF cnt 42.8
Cc1ccccc1COC(=O)c1cc([N+](=O)[O-])ccc1N1CCOCC1	none
CN(C)S(=O)(=O)N1CCN(C(=O)c2ccc3c(c2)OCO3)CC1	none
O=C(O)CCn1c(-c2ccccn2)nc2ccccc21	none
N#CC1=C(N)Oc2cc(O)ccc2C1c1ccncc1 (stereo not given)	OX1R antag-1 111 | OX1R HTRF conf inactive | CHO-K1 HTRF cnt inactive
CC1Oc2ccccc2C=C1/C=N/NC(=O)c1ccccc1 (stereo not given)	none
Cc1ccc([C@@H]2CC=C(C(=O)O)[C@H](c3ccc(Cl)cc3)N2S(=O)(=O)c2ccc(C)cc2)cc1	none
CCOC(=O)[C@]12CCCC=C1N(CCc1ccc(OC)c(OC)c1)C(=O)[C@H](CC(=O)NCCCCc1ccccc1)C2	none (no result: CHO parental Ca, OX1R antag-1, OX1R antag-2)
O=C1OCCN1/N=C/c1ccc([N+](=O)[O-])o1	OX1R antag-1 79 | OX1R HTRF conf 60 | CHO-K1 HTRF cnt 93
CC(C)(C)c1ccc(C#C[C@@H]2C=C[C@@H](O)[C@@H](CO)O2)cc1	none (no result: CHO parental Ca, OX1R antag-1, OX1R antag-2)
COCCCn1c(=N)c(C(N)=S)cc2c(=O)n3cccc(C)c3nc21	OX1R antag-1 82 | OX1R HTRF conf inactive | CHO-K1 HTRF cnt 49
NCC(O)COCCC12CC3CC(CC(C3)C1)C2 (stereo not given)	none
C=CCNC(=O)COc1ccc(N(C)S(=O)(=O)c2ccc(NC(C)=O)cc2)cc1	none
C[C@H](CO)N1C[C@H](C)[C@H](CN(C)C(=O)Nc2ccc(-c3cccs3)cc2)OCc2cnnn2CCCC1=O	none (no result: CHO parental Ca, OX1R antag-1, OX1R antag-2)
O=C1c2ccc([N+](=O)[O-])cc2C(=O)N1c1ccc([N+](=O)[O-])cn1	OX1R antag-1 95 | OX1R HTRF conf inactive | CHO-K1 HTRF cnt 63
COc1ccc(C(=O)C[n+]2ccc(-c3nnc4n3CCC4)cc2)cc1	OX1R antag-1 84.8 | OX1R HTRF conf 64.5 | CHO-K1 HTRF cnt 49.8
CCCN1CCCCC(NC(=O)c2ccc3ccccc3c2)C1=O (stereo not given)	none (no result: CHO parental Ca, OX1R antag-1, OX1R antag-2)
Cc1c(C(=O)Nc2ccc3c(c2)OCCO3)oc2ccc(Br)cc12	OX1R antag-1 82 | OX1R HTRF conf 76 | CHO-K1 HTRF cnt inactive
Cc1nc2ccccc2c2oc(C(=O)Nc3ccc4c(c3)OCCO4)cc12	OX1R antag-1 95 | OX1R HTRF conf 89 | CHO-K1 HTRF cnt inactive
O=C(COC(=O)c1ccc([N+](=O)[O-])s1)NCc1ccc(F)cc1	OX1R antag-1 89 | OX1R HTRF conf inactive | CHO-K1 HTRF cnt 48
O=C(COC(=O)CCS(=O)(=O)c1ccccc1)NNC(=O)c1ccc([N+](=O)[O-])cc1	none (no result: CHO parental Ca, OX1R antag-1, OX1R antag-2)
O=C(COc1ccc(C(=S)N2CCCC2)cc1)Nc1ccccc1C(F)(F)F	OX1R antag-1 83 | OX1R HTRF conf 72 | CHO-K1 HTRF cnt inactive
CC1(C)CC(=O)C(C(=O)/C=C/c2ccco2)C(=O)C1	none
O=C(OCC(O)COc1ccccc1)c1ccc([N+](=O)[O-])cc1 (stereo not given)	none
O=C(O)c1cccc(N2C(=O)C3CC=CCC3C2=O)c1 (stereo not given)	none
NC(=O)CC(NC(=O)Cc1cccc2ccccc12)c1ccc(NCCN2CCCC2)c([N+](=O)[O-])c1 (stereo not given)	OX1R antag-1 84 | OX1R HTRF conf inactive | CHO-K1 HTRF cnt inactive
CC1(C)Cc2ccccc2C2=NNC(=O)C2=N1	OX1R antag-1 117 | OX1R HTRF conf inactive | CHO-K1 HTRF cnt 78
COC(=O)CSc1nc2ccc(C)cc2[nH]1	none
COc1ccc(CCN2CC(C(=O)NCc3ccon3)CCC2=O)cc1 (stereo not given)	none (no result: CHO parental Ca, OX1R antag-1, OX1R antag-2)
O=C(O)CCC(=O)Nc1nc2nc(-c3ccccc3)cc(-c3ccccc3)n2n1	OX1R antag-1 109 | OX1R HTRF conf inactive | CHO-K1 HTRF cnt inactive
Cc1ccc(S(=O)(=O)CCc2nc3ccccc3[nH]2)cc1C	none
NC(=O)c1cc(S(=O)(=O)NCc2cccs2)cs1	none
CC(NC(=O)COC(=O)c1ccc([N+](=O)[O-])s1)c1ccccc1 (stereo not given)	OX1R antag-1 81 | OX1R HTRF conf inactive | CHO-K1 HTRF cnt 17
COc1ccc(CN(C)S(=O)(=O)c2nnc(NC(=O)c3ccc(C)cc3)s2)cc1OC	none
Cc1[nH]nc2c1C(c1ccc(Br)cc1)N(c1ccccc1)C2=O (stereo not given)	none (no result: CHO parental Ca, OX1R antag-1, OX1R antag-2)
O=C(O)c1ccc2nc3c(nc2c1)-c1ccccc1C3=O	OX1R antag-1 active | OX1R HTRF conf 64 | CHO-K1 HTRF cnt 84
COC(=O)[C@H](Cc1c[nH]c2ccccc12)NC(=O)NCc1ccccc1	none
CSc1cccc(NC(=O)/C=C/c2cccc(Cl)c2)c1	OX1R antag-1 78 | OX1R HTRF conf 71 | CHO-K1 HTRF cnt inactive
CCCc1ccc2c(C)cccc2n1	none (no result: CHO parental Ca, OX1R antag-1, OX1R antag-2)
Nc1ccc2c(c1)C(=O)C(=O)c1ccccc1-2	OX1R antag-1 active | OX1R HTRF conf 83 | CHO-K1 HTRF cnt 41
COc1cccc(C(=O)N(Cc2nc(-c3cccc(C)c3)no2)C(C)C)c1OC	OX1R antag-1 81 | OX1R HTRF conf 69 | CHO-K1 HTRF cnt inactive
O=C(c1cccs1)N1CCN(c2nc3ccccc3s2)CC1	OX1R antag-1 87 | OX1R HTRF conf inactive | CHO-K1 HTRF cnt inactive
Cc1cc(NC(=O)C(C)SCC(=O)Nc2cc(C(F)(F)F)ccc2N2CCOCC2)no1 (stereo not given)	none
COc1ccc(C/C(N)=N/OC(C)=O)cc1OC	none
Cc1ccc(-c2nn(-c3ccccc3)cc2C(=O)O)o1	none (no result: TAAR1 antagonist, TAAR1 ag)
Cc1cccc(NC(=O)COC(=O)CN2C(=O)c3ccccc3C2=O)c1	none (no result: CHO parental Ca, OX1R antag-1, OX1R antag-2)
